Measurements from different studies.
Compare with care: the assays were run in different laboratories. Values after ≈ are worked out from the molar mass of the structure shown.

`CCCS(=O)(=O)Oc1ccc(C=NNC(=O)CSc2nc3ccc(Cl)cc3c(=O)n2-c2ccccc2)cc1OC` gave an inhibition zone of 2 mm (Klebsiella pneumoniae; microbial growth, well diffusion; 20 µg/mL).
The MIC of `C=C[C@]1(C)C[C@@H](OC(=O)CS[C@@H]2C[C@H]3CC[C@@H](C2)N3C)[C@]2(C)[C@H](C)CC[C@]3(CCC(=O)[C@H]32)[C@@H](C)[C@@H]1O` is reported as 0.0312 µg/mL (≈ 0.0604 µM) (Streptococcus pneumoniae; microbial growth, agar dilution; ATCC49619).
With `COc1cc(C=NNC(=O)CSc2nc3ccc(Cl)cc3c(=O)n2-c2ccccc2)ccc1OS(C)(=O)=O` the inhibition zone was 2 mm (Klebsiella pneumoniae; microbial growth, well diffusion; 20 µg/mL).
`CC(C)(O/N=C(\C(=O)N[C@@H]1C(=O)N2C(C(=O)[O-])=C(C[n+]3ccccc3)CS[C@H]12)c1csc(N)n1)C(=O)O` has an MIC of < 0.5 µg/mL (Klebsiella pneumoniae; microbial growth, broth dilution; ATCC43816).
`CC(=O)NC[C@H]1CN(c2ccc(N3CCOCC3)c(F)c2)C(=O)O1` gave an MIC90 of 2 µg/mL (Streptococcus pneumoniae; microbial growth; PRSP; clinical isolate).
`CCCS(=O)(=O)Oc1ccc(C=NNC(=O)CSc2nc3c(C)cccc3c(=O)n2-c2ccccc2)cc1OC` gave an inhibition zone of 2 mm (Klebsiella pneumoniae; microbial growth, well diffusion; 20 µg/mL).
The inhibition of `CC1(C)C[C@H]2[C@H]1CC[C@]1(C)CCC[C@@]2(NS(=O)(=O)C(C)(C)C)C1` is reported as < 50% (HT-29; cell growth or viability, CCK-8; 10 µM).
For `CC1(C)S[C@@H]2[C@H](NC(=O)[C@H](N)c3ccccc3)C(=O)N2[C@H]1C(=O)O`, the MIC90 was 4 µg/mL (Streptococcus pneumoniae; microbial growth; clinical isolate).
`Cc1cccc2c(=O)n(-c3ccccc3)c(SCC(=O)NN=Cc3ccc(OS(C)(=O)=O)cc3)nc12` gave an inhibition zone of 3 mm (Klebsiella pneumoniae; microbial growth, well diffusion; 20 µg/mL).
`O=c1c2cc(Cl)ccc2nc(-c2ccccc2)n1N=Cc1c(F)cccc1Cl` has an IC50 of 46.4 µM (LLC-PK1; cell growth or viability, MTT; 72 h).
For `COc1ccc(C=NNC(=O)CSc2nc3c(C)cccc3c(=O)n2-c2ccccc2)cc1OS(C)(=O)=O`, the inhibition zone was 2 mm (Klebsiella pneumoniae; microbial growth, well diffusion; 20 µg/mL).
The inhibition of `Cc1nc(Nc2ncc(C(=O)Nc3c(C)cccc3Cl)s2)cc(N2CC[C@H](O)C2)n1` is reported as 56% (CA46; cell growth or viability, ATP luminescence; 10 µM, 72 h).
`CC1(C)C[C@H]2[C@H]1CC[C@]1(C)CCC[C@@]2(n2cc(C(=O)N3CCNCC3)nn2)C1` gave an inhibition of 91.6% (HT-29; cell growth or viability, CCK-8; 10 µM).
`COc1cccc(C=Nn2c(-c3ccccc3)nc3ccc(Cl)cc3c2=O)c1` has an IC50 of 177 µM (LLC-PK1; cell growth or viability, MTT; 72 h).
With `CC1(C)C[C@H]2[C@H]1CC[C@]1(C)CCC[C@@]2(n2cc(CN3CCOCC3)nn2)C1` the inhibition was 45% (HT-29; cell growth or viability, CCK-8; 50 µM).
With `CCS(=O)(=O)Oc1ccc(C=NNC(=O)CSc2nc3ccc(Cl)cc3c(=O)n2-c2ccccc2)cc1` the inhibition zone was 2 mm (Klebsiella pneumoniae; microbial growth, well diffusion; 20 µg/mL).
For `O=c1c2cc(Cl)ccc2nc(-c2ccccc2)n1N=Cc1cccc(O)c1`, the IC50 was 321 µM (LLC-PK1; cell growth or viability, MTT; 72 h).
`CC1(C)C[C@H]2[C@H]1CC[C@]1(C)CCC[C@@]2(n2cc(C(=O)NC3CCNCC3)nn2)C1` has an inhibition of 68.1% (HT-29; cell growth or viability, CCK-8; 10 µM).
For `CC[C@H]1OC(=O)[C@H](C)[C@@H](O[C@H]2C[C@@](C)(OC)[C@@H](O)[C@H](C)O2)[C@H](C)[C@@H](O[C@@H]2O[C@H](C)C[C@H](N(C)C)[C@H]2O)[C@](C)(O)C[C@@H](C)/C(=N\OCOCCOC)[C@H](C)[C@@H](O)[C@]1(C)O`, the MIC90 was 16 µg/mL (Streptococcus pneumoniae; microbial growth; PRSP; clinical isolate).
For `CC1(C)C[C@H]2[C@H]1CC[C@]1(C)CCC[C@@]2(NS(=O)(=O)c2ccc(OC(F)(F)F)cc2)C1`, the inhibition was 75.9% (HT-29; cell growth or viability, CCK-8; 50 µM).
The MIC90 of `CC1(C)S[C@@H]2[C@H](NC(=O)[C@H](N)c3ccc(O)cc3)C(=O)N2[C@H]1C(=O)O` is reported as 3 µM (Vibrio vulnificus; microbial growth, broth dilution).
With `CC1(C)C[C@H]2[C@H]1CC[C@]1(C)CCC[C@@]2(n2cc(C(=O)NCCN)nn2)C1` the inhibition was 78.3% (HT-29; cell growth or viability, CCK-8; 50 µM).
With `CN[C@H](CC(C)C)C(=O)N[C@H]1C(=O)N[C@@H](CC(N)=O)C(=O)N[C@H]2C(=O)N[C@H]3C(=O)N[C@H](C(=O)N[C@H](C(=O)O)c4cc(O)cc(O)c4-c4cc3ccc4O)[C@H](O)c3ccc(c(Cl)c3)Oc3cc2cc(c3O[C@@H]2O[C@H](CO)[C@@H](O)[C@H](O)[C@H]2O[C@H]2C[C@](C)(N)[C@H](O)[C@H](C)O2)Oc2ccc(cc2Cl)[C@H]1O` the MIC was 0.5 µg/mL (≈ 0.345 µM) (Streptococcus pneumoniae; microbial growth, agar dilution; ATCC49619).
`COc1ccc(-c2cn([C@@]34CCC[C@@](C)(CC[C@@H]5[C@@H]3CC5(C)C)C4)nn2)cc1` gave an inhibition of 44.8% (HT-29; cell growth or viability, CCK-8; 50 µM).
`CCS(=O)(=O)Oc1cc(C=NNC(=O)CSc2nc3ccc(Cl)cc3c(=O)n2-c2ccccc2)ccc1OC` gave an inhibition zone of 2 mm (Klebsiella pneumoniae; microbial growth, well diffusion; 20 µg/mL).
`CC1(C)C[C@H]2[C@H]1CC[C@]1(C)CCC[C@@]2(n2cc(-c3ccc(F)cc3)nn2)C1` gave an inhibition of < 50% (HT-29; cell growth or viability, CCK-8; 10 µM).
`CCCS(=O)(=O)Oc1ccc(C=NNC(=O)CSc2nc3c(C)cccc3c(=O)n2-c2ccccc2)cc1` gave an inhibition zone of 3 mm (Klebsiella pneumoniae; microbial growth, well diffusion; 20 µg/mL).
